Measurements collected from several papers.
Each line is one published result; the experiments were not run side by side. Values after ≈ are worked out from the molar mass of the structure shown.

| SMILES | organism | test | system | setting | quantity | result |
| --- | --- | --- | --- | --- | --- | --- |
| C/C(=N\C(=N)/N=C(\C)c1c(O)c2ccccc2oc1=O)c1c(O)c2ccccc2oc1=O | Penicillium verrucosum | microbial growth, broth dilution |  | 48 h | MIC | 125 µg/mL |
| O=[N+]([O-])c1ccc(Nc2ncnc3ccc(-c4cccc(N5CCOCC5)c4)cc23)cc1C(F)(F)F | Trypanosoma brucei | parasite growth, SYBR Green | GAMBIENSE |  | GI50 | 0.013 µM |
| Cc1c2c(nn1C)CSCc1cc(n(C)n1)CSc1cc(c3ccccc3c1)OCCCc1c(C(=O)O)n(C)c3c-2c(Cl)ccc13 | Enterococcus faecium | microbial growth, broth dilution |  | clinical isolate | MIC90 | 25 µM |
| COc1c(N2C[C@@H]3CCCN[C@@H]3C2)c(F)cc2c(=O)c(C(=O)O)cn(C3CC3)c12 | Enterococcus faecium | microbial growth |  | clinical isolate | MIC90 | 64 µg/mL |
| c1cc(-c2ccc3ncnc(Nc4ncco4)c3c2)nc(N2CCOCC2)c1 | Trypanosoma brucei | parasite growth, SYBR Green | GAMBIENSE |  | GI50 | 2.4 µM |
| C/C(=N\C(=S)/N=C(\C)c1c(O)c2ccccc2oc1=O)c1c(O)c2ccccc2oc1=O | Penicillium verrucosum | microbial growth, broth dilution |  | 48 h | MIC | 1.95 µg/mL |
| C[C@@H]1[C@H](O)[C@@H](C)/C=C/C=C/C=C/C=C/C=C/C=C/C=C/[C@H](O[C@@H]2O[C@H](C)[C@@H](O)[C@H](N)[C@@H]2O)C[C@@H]2O[C@](O)(C[C@@H](O)C[C@@H](O)[C@H](O)CC[C@@H](O)C[C@@H](O)CC(=O)O[C@H]1C)C[C@H](O)[C@H]2C(=O)O | Candida albicans | microbial growth, broth dilution | 58288 | 48 h | MIC | < 0.25 µM |
| O=c1[nH]c(CCl)nc2scc(-c3cccc(F)c3)c12 | Trypanosoma brucei | parasite growth, ATP luminescence |  | 48 h | EC50 | 1.1 µM |
| C/C(=N\N=C(/C)c1c(O)c2ccccc2oc1=O)c1c(O)c2ccccc2oc1=O | Penicillium verrucosum | microbial growth, broth dilution |  | 48 h | MIC | 62.5 µg/mL |
| CC(=O)N1CCN(c2ccc(OCC3COC(Cn4ccnc4)(c4ccc(Cl)cc4Cl)O3)cc2)CC1 (stereo not drawn) | Candida albicans | microbial growth, broth dilution | CGMCC2 | 48 h | MIC | 4 µM |
| Cn1cc(Nc2ncnc3ccc(-c4cccc(N5CCOCC5)c4)cc23)cn1 | Trypanosoma brucei | parasite growth, SYBR Green |  | 48 h | GI50 | 0.25 µM |
| O=c1[nH]c(CCl)nc2scc(-c3ccccc3F)c12 | Trypanosoma brucei | parasite growth, ATP luminescence |  | 24 h | EC50 | 1 µM |
| FC(F)(F)c1cc(Nc2ncnc3ccc(-c4cccc(N5CCOCC5)c4)cc23)ccc1Cl | Trypanosoma brucei | parasite growth, SYBR Green |  | 48 h | GI50 | 0.05 µM |
| CC1(C)S[C@@H]2[C@H](NC(=O)[C@H](N)c3ccccc3)C(=O)N2[C@H]1C(=O)O | Enterococcus faecium | microbial growth |  | clinical isolate | MIC50 | 128 µg/mL (≈ 366 µM) |
| CCOC(=O)c1cnc2c([N+](=O)[O-])cc(C(F)(F)F)cc2c1NC1CC1 | Trypanosoma brucei | parasite growth, resazurin |  | 72 h | EC50 | > 10 µM |
| O=c1[nH]c(CCl)nc2scc(-c3ccc(F)cc3)c12 | Trypanosoma brucei | parasite growth, ATP luminescence |  | 48 h | EC50 | 1.5 µM |
| c1cc(-c2ccc3ncnc(Nc4ncco4)c3c2)nc(N2C[C@H]3C[C@@H]2CO3)n1 | Trypanosoma brucei | parasite growth, SYBR Green |  | 48 h | GI50 | 4.7 µM |
| CC1(C)S[C@@H]2[C@H](NC(=O)[C@H](N)c3ccccc3)C(=O)N2[C@H]1C(=O)O | Enterococcus faecium | microbial growth, broth dilution | ATCC19434 | 12 h | MIC | 0.5 µg/mL |
